Among the data in ChEMBL document CHEMBL2331221, “Potent elastase inhibitors from cyanobacteria: structural basis and mechanisms mediating cytoprotective and anti-inflammatory effects in bronchial epithelial cells” (J Med Chem, 2013) are Activity, IC50 and inhibition values, retold here.

For test [1], the species on record is Homo sapiens. Put plainly: Inhibition of human pancreatic chymotrypsin assessed as proteolysis using N-succinyl-Ala-Ala-Pro-Phe-p-nitroanilide substrate incubated at 10 uM for 30 mins prior to substrate addition. Details: scale not given: the % may be the effect or the level left. The gist of the method: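 Pancreatic chymotrypsin, bovine at 100 μg/mL or human at 50 μg/mL; reaction buffer, enzyme and inhibitor (DMSO) incubated 30 min at room temperature, then substrate added (bovine: N-succinyl-Gly-Gly-Phe-pNA; human: N-succinyl-Ala-Ala-Pro-Phe-pNA). Absorbance read at 405 nm; activity from reaction slope relative to solvent control.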

The nature of test [2]: Inhibition of human pancreatic chymotrypsin assessed as proteolysis using N-succinyl-Ala-Ala-Pro-Phe-p-nitroanilide substrate incubated for 30 mins prior to substrate addition.
A short description of test [3]: Inhibition of bovine pancreatic chymotrypsin assessed as proteolysis using N-succinyl-Gly-Gly-Phe-p-nitroanilide substrate incubated for 30 mins prior to substrate addition. Further details: species or system Bos taurus.
Test [4] is described as follows: Inhibition of porcine pancreatic elastase assessed as proteolysis using N-succinyl-Ala-Ala-Ala-p-nitroanilide substrate incubated for 15 mins prior to substrate addition measured every 30 seconds. Further details: species or system Sus scrofa.
The target in test [5] is T1, Neutrophil elastase (Homo sapiens) (UniProt P08246).
T1 sequence (whole entry): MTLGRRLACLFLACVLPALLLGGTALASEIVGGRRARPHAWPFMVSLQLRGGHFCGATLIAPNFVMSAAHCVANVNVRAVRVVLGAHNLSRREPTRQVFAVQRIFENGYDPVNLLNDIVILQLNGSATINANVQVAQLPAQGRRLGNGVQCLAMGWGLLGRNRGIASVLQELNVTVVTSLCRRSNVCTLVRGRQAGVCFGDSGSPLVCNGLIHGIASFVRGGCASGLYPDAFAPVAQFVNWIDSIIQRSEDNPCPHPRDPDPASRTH
The following applies: BEAS2B, 100 uM.

Test [6] deals with T1, Neutrophil elastase (Homo sapiens). The settings on record: BEAS2B, 100 uM. This is another data set of the same source.
The target is the same in test [7]. The following applies: BEAS2B, 100 uM. The source holds these as a separate data set.
Test [8] in a line: Antiproteolytic activity against elastase (unknown origin). Further details: species or system Homo sapiens. The gist of the method:
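Inhibitor in DMSO pre-incubated with elastase in Tris-HCl pH 8.0 for 15 min at room temperature. Reaction started with N-succinyl-Ala-Ala-Ala-p-nitroanilide (2 mM in the added substrate solution). Absorbance at 405 nm read every 30 s. Activity is the initial slope of each progress curve, as percent of the uninhibited reaction.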

Molecules are shown by their SMILES. Activity calls are given as the source filed them. No cut-off for these calls is given here. Where only a bound is given, the exact number is not on record here.

Broadly, the IC50 is the concentration needed to halve the response being measured. For the compound `CC(C)(C)C(=O)Oc1ccc(S(=O)(=O)Nc2ccccc2C(=O)NCC(=O)O)cc1`, the Activity in test [1] came to 55.1%. Further, the IC50 in test [2] is > 10 µM; in test [3] it was 4.08 µM; in test [4], 2.81 µM. The inhibition entry in test [5], in test [6] and in test [7] was “Active” throughout.
Consider `C/C=C1\NC(=O)[C@@H](NC(=O)[C@H](CCc2ccc(O)cc2)NC(=O)[C@H](C)NC(=O)[C@H](O)COS(=O)(=O)O)[C@@H](C)OC(=O)[C@H](C(C)C)NC(=O)[C@H](Cc2ccc(O)cc2)N(C)C(=O)[C@H](Cc2ccccc2)N2C(=O)[C@H](CC[C@H]2O)NC1=O` [LYNGBYASTATIN 4], for which the Activity in test [1] stood at 72.2%. In test [2], the IC50 is > 10 µM.
In turn, `C/C=C1\NC(=O)[C@@H](NC(=O)[C@@H](NC(=O)[C@H](C)NC(C)=O)C(C)C)[C@@H](C)OC(=O)[C@H](C(C)C)NC(=O)[C@H](Cc2ccc(O)cc2)N(C)C(=O)[C@H](Cc2ccccc2)N2C(=O)[C@H](CC[C@H]2O)NC1=O` [LYNGBYASTATIN 8] gave an IC50 in test [8] of 0.12 µM.
As for `C/C=C1\NC(=O)[C@@H](NC(=O)[C@@H](NC(=O)[C@H](C)NC(=O)CCC)C(C)C)[C@@H](C)OC(=O)[C@H](C(C)C)NC(=O)[C@H](Cc2ccc(O)cc2)N(C)C(=O)[C@H](Cc2ccccc2)N2C(=O)[C@H](CC[C@H]2O)NC1=O` [LYNGBYASTATIN 9], in test [8], the IC50 came to 0.12 µM.
With `C/C=C1\NC(=O)[C@@H](NC(=O)[C@@H](NC(=O)[C@@H](COS(=O)(=O)O)OC)C(C)C)[C@@H](C)OC(=O)[C@H](C(C)C)NC(=O)[C@H](Cc2ccccc2)N(C)C(=O)[C@H](Cc2ccccc2)N2C(=O)[C@H](CC[C@H]2O)NC1=O` [symplostatin 6], the Activity in test [1] was 90.6%. Besides, the IC50 in test [2] was > 10 µM.
For the compound `C/C=C1\NC(=O)[C@@H](NC(=O)[C@@H](NC(=O)[C@@H](COS(=O)(=O)O)OC)[C@@H](C)CC)[C@@H](C)OC(=O)[C@H]([C@H](C)CC)NC(=O)[C@H](Cc2ccccc2)N(C)C(=O)[C@H](Cc2ccccc2)N2C(=O)[C@H](CC[C@H]2O)NC1=O` [symplostatin 7], the Activity in test [1] turned out to be 70.7%. Also, in test [2], the IC50 was > 10 µM.
With `C/C=C1\NC(=O)[C@@H](NC(=O)[C@@H](NC(=O)[C@@H](COS(=O)(=O)O)OC)C(C)C)[C@@H](C)OC(=O)[C@H]([C@H](C)CC)NC(=O)[C@H](Cc2ccc(O)cc2)N(C)C(=O)[C@H](Cc2ccccc2)N2C(=O)[C@H](CC[C@H]2O)NC1=O` [symplostatin 8], the Activity in test [1] stood at 69%. For the same compound, in test [2], the 50% inhibitory concentration (IC50) was > 10 µM.
For `C/C=C1\NC(=O)[C@@H](NC(=O)[C@@H](NC(=O)[C@@H](COS(=O)(=O)O)OC)C(C)C)[C@@H](C)OC(=O)[C@H](C(C)C)NC(=O)[C@H](Cc2ccc(O)cc2)N(C)C(=O)[C@H](Cc2ccccc2)N2C(=O)[C@H](CC[C@H]2O)NC1=O` [symplostatin 9] the same measures were 73.9% and > 10 µM.
On to `C/C=C1\NC(=O)[C@@H](NC(=O)[C@@H](NC(=O)[C@@H](COS(=O)(=O)O)OC)[C@@H](C)CC)[C@@H](C)OC(=O)[C@H]([C@H](C)CC)NC(=O)[C@H](Cc2ccc(O)cc2)N(C)C(=O)[C@H](Cc2ccccc2)N2C(=O)[C@H](CC[C@H]2O)NC1=O` [symplostatin 10], for which the Activity in test [1] worked out at 79.4%. The IC50 in test [2] is > 10 µM.
